Measured values as given in ChEMBL document CHEMBL4257459, “Synergistic antifungal effect of cyclized chalcone derivatives and fluconazole against Candida albicans” (2017).
≈ marks a conversion by molar mass, not a printed value.

What was measured:
Candida albicans [1] = experiment: Inhibition of ABC efflux pumps in fluconazole susceptible Candida albicans 004B1 assessed as reduction in energy-dependent rhodamine 6G efflux in presence of 0.1 M glucose after 25 mins by fluorescence assay relative to control
Procedure, shortened: (§1)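 Cells grown in TSB at 37 °C for 8 h, washed, resuspended in glucose-free PBS at 1 × 10^8 cells. De-energized 45 min with 5 mM deoxyglucose plus 5 mM dinitrophenol. […] Washed, sampled 5–25 min, then 0.1 M glucose added. Absorbance 527 nm, R6G from standard curve.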

Candida albicans [2] = experiment: Antifungal activity against fluconazole susceptible Candida albicans 0079gr in presence of fluconazole by CLSI protocol based broth microdilution method; type: functional
Candida albicans [3] = experiment: Antifungal activity against fluconazole susceptible Candida albicans 004B1 by CLSI protocol based broth microdilution method; type: functional
Procedure, shortened: (§2)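 Clinical isolates and control strain subcultured at least twice on TSA, 37 °C, 48 h. MICs by CLSI M27-A3 broth microdilution; compounds dissolved in DMSO to 2000 μg mL–1 stock. Fluconazole positive control, culture, media and DMSO vehicle controls in each run. Duplicate experiments; MIC in μg mL–1.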

Candida albicans [4] = experiment: Antifungal activity against fluconazole susceptible Candida albicans 004gr by CLSI protocol based broth microdilution method; type: functional; procedure, shortened: as §2
Candida albicans [5] = experiment: Antifungal activity against fluconazole susceptible Candida albicans 004B1 in presence of fluconazole by CLSI protocol based broth microdilution method; type: functional
Candida albicans [6] = experiment: Antifungal activity against fluconazole resistant Candida albicans 167-2 in presence of fluconazole by CLSI protocol based broth microdilution method; type: functional
Procedure, shortened: (§3)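 Checkerboard-style combination with fluconazole at a 1 : 1 ratio, over concentrations 2–4 fold below each agent's MIC alone, by CLSI broth microdilution. Fractional inhibitory concentration index calculated and interpreted as synergy (<0.5), additive (0.5–1), indifferent or antagonistic.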

Candida albicans [7] = experiment: Inhibition of ABC efflux pumps in fluconazole susceptible Candida albicans 0079gr assessed as reduction in energy-dependent rhodamine 6G efflux in presence of 0.1 M glucose after 25 mins by fluorescence assay relative to control; procedure, shortened: as §1
Candida albicans [8] = experiment: Inhibition of ABC efflux pumps in fluconazole resistant Candida albicans 167-1 assessed as reduction in energy-dependent rhodamine 6G efflux in presence of 0.1 M glucose after 25 mins […] relative to control
Candida albicans [9] = experiment: Inhibition of ABC efflux pumps in fluconazole susceptible Candida albicans 003gr assessed as reduction in energy-dependent rhodamine 6G efflux in presence of 0.1 M glucose after 25 mins […] relative to control
Candida albicans [10] = experiment: Inhibition of ABC efflux pumps in fluconazole susceptible Candida albicans 0072gr assessed as reduction in energy-dependent rhodamine 6G efflux in presence of 0.1 M glucose after 25 mins […] relative to control
Candida albicans [11] = experiment: Antifungal activity against fluconazole resistant Candida albicans 167-1 in presence of fluconazole by CLSI protocol based broth microdilution method; type: functional; procedure, shortened: as §3
Candida albicans [12] = experiment: Antifungal activity against fluconazole susceptible Candida albicans 002B1 in presence of fluconazole by CLSI protocol based broth microdilution method; type: functional
Candida albicans [13] = experiment: Antifungal activity against fluconazole susceptible Candida albicans 0072gr in presence of fluconazole by CLSI protocol based broth microdilution method; type: functional
Candida albicans [14] = experiment: Antifungal activity against fluconazole resistant Candida albicans A171 in presence of fluconazole by CLSI protocol based broth microdilution method; type: functional; procedure, shortened: as §3
Candida albicans [15] = experiment: Antifungal activity against fluconazole susceptible Candida albicans 0079gr by CLSI protocol based broth microdilution method; type: functional; procedure, shortened: as §2
Candida albicans [16] = experiment: Antifungal activity against fluconazole susceptible Candida albicans 0072gr by CLSI protocol based broth microdilution method; type: functional; procedure, shortened: as §2
Candida albicans [17] = experiment: Antifungal activity against fluconazole susceptible Candida albicans 003gr by CLSI protocol based broth microdilution method; type: functional; procedure, shortened: as §2
Candida albicans [18] = experiment: Antifungal activity against Candida albicans ATCC 90028 in presence of fluconazole by CLSI protocol based broth microdilution method; type: functional
Candida albicans [19] = experiment: Antifungal activity against fluconazole resistant Candida albicans A171 by CLSI protocol based broth microdilution method; type: functional
Procedure, shortened: (§4)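 Broth microdilution per CLSI M27-A3 against clinical C. albicans isolates. Strains sub-cultured at least twice on Tryptone Soya Agar, 37 °C, 48 h. Compounds dissolved in DMSO at 2000 μg mL–1 stock. Fluconazole positive control, plus culture, media and vehicle controls. Run in duplicate; MIC in μg mL–1.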

Candida albicans [20] = experiment: Inhibition of ABC efflux pumps in fluconazole resistant Candida albicans A171 assessed as reduction in energy-dependent rhodamine 6G efflux in presence of 0.1 M glucose after 25 mins by fluorescence assay relative to control; procedure, shortened: as §1
Candida albicans [21] = experiment: Inhibition of ABC efflux pumps in fluconazole susceptible Candida albicans 004gr assessed as reduction in energy-dependent rhodamine 6G efflux in presence of 0.1 M glucose after 25 mins by fluorescence assay relative to control; procedure, shortened: as §1
Candida albicans [22] = experiment: Antifungal activity against fluconazole resistant Candida albicans 167-2 by CLSI protocol based broth microdilution method; type: functional; procedure, shortened: as §4
Candida albicans [23] = experiment: Antifungal activity against fluconazole resistant Candida albicans 167-1 by CLSI protocol based broth microdilution method; type: functional; procedure, shortened: as §4
Candida albicans [24] = experiment: Inhibition of ABC efflux pumps in fluconazole resistant Candida albicans 167-2 assessed as reduction in energy-dependent rhodamine 6G efflux in presence of 0.1 M glucose after 25 mins […] relative to control
Candida albicans [25] = experiment: Antifungal activity against Candida albicans ATCC 90028 by CLSI protocol based broth microdilution method; type: functional; procedure, shortened: as §2
Candida albicans [26] = experiment: Antifungal activity against fluconazole susceptible Candida albicans 002B1 by CLSI protocol based broth microdilution method; type: functional; procedure, shortened: as §2
Candida albicans [27] = experiment: Antifungal activity against fluconazole susceptible Candida albicans 003gr in presence of fluconazole by CLSI protocol based broth microdilution method; type: functional
Candida albicans [28] = experiment: Antifungal activity against fluconazole susceptible Candida albicans 004gr in presence of fluconazole by CLSI protocol based broth microdilution method; type: functional
Candida albicans [29] = experiment: Inhibition of ergosterol biosynthesis in fluconazole resistant Candida albicans A171 at 0.5 to 1 times MIC relative to control; type: functional
Procedure, shortened: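 Total sterols quantified by alcoholic KOH extraction in cells grown in 50 ml TSB with compounds at MIC and ½ MIC; untreated and 8 μg mL–1 fluconazole controls. Spectral scan; ergosterol content from A281.5 and A230 absorbances, dilution factor and pellet weight, correcting for 24(28) DHE.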

Candida albicans [30] = experiment: Inhibition of ABC efflux pumps in fluconazole susceptible Candida albicans 002B1 assessed as reduction in energy-dependent rhodamine 6G efflux in presence of 0.1 M glucose after 25 mins […] relative to control
Candida albicans [31] = experiment: Inhibition of ergosterol biosynthesis in fluconazole susceptible Candida albicans ATCC 90028 at 0.5 to 1 times MIC relative to control; type: functional
Procedure, shortened: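 ATCC90028 grown in 50 ml TSB with MIC and ½ MIC of compound; untreated and 8 μg mL–1 fluconazole controls. Sterols extracted by alcoholic KOH method and spectrophotometrically scanned; ergosterol % calculated from A281.5 and A230 (E values 290 and 518) with dilution factor, per pellet weight.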

Row | SMILES | inhibition (Candida albicans [1]) | fractional inhibitory concentration index (FICI) (Candida albicans [2]) | MIC (Candida albicans [3]) | MIC (Candida albicans [4]) | fractional inhibitory concentration index (FICI) (Candida albicans [5]) | fractional inhibitory concentration index (FICI) (Candida albicans [6]) | inhibition (Candida albicans [7]) | inhibition (Candida albicans [8]) | inhibition (Candida albicans [9]) | inhibition (Candida albicans [10]) | fractional inhibitory concentration index (FICI) (Candida albicans [11]) | fractional inhibitory concentration index (FICI) (Candida albicans [12]) | fractional inhibitory concentration index (FICI) (Candida albicans [13]) | fractional inhibitory concentration index (FICI) (Candida albicans [14]) | MIC (Candida albicans [15]) | MIC (Candida albicans [16]) | MIC (Candida albicans [17]) | fractional inhibitory concentration index (FICI) (Candida albicans [18]) | MIC (Candida albicans [19]) | inhibition (Candida albicans [20]) | other results
1 | NC(=S)N1N=C(c2ccccc2)CC1c1ccccc1 (configuration not stated) | < 20% | 1.97 - 4.28 | 125 to 500 µg/mL (≈ 444 to 1780 µM) | 125 to 500 µg/mL (≈ 444 to 1780 µM) | 1.97 - 4.28 | 0.75 - 1.5 | < 20% | < 20% | < 20% | < 20% | 0.75 - 1.5 | 1.97 - 4.28 | 1.97 - 4.28 | 0.75 - 1.5 | 125 to 500 µg/mL (≈ 444 to 1780 µM) | 125 to 500 µg/mL (≈ 444 to 1780 µM) | 125 to 500 µg/mL (≈ 444 to 1780 µM) | 1.97 - 4.28 | 500 µg/mL (≈ 1780 µM) | < 20% | inhibition (Candida albicans [21]): < 20%; MIC (Candida albicans [22]): 500 µg/mL (≈ 1780 µM); MIC (Candida albicans [23]): 500 µg/mL (≈ 1780 µM); inhibition (Candida albicans [24]): < 20%; MIC (Candida albicans [25]): 125 to 500 µg/mL (≈ 444 to 1780 µM); MIC (Candida albicans [26]): 125 to 500 µg/mL (≈ 444 to 1780 µM); fractional inhibitory concentration index (FICI) (Candida albicans [27]): 1.97 - 4.28; fractional inhibitory concentration index (FICI) (Candida albicans [28]): 1.97 - 4.28; inhibition (INH) (Candida albicans [29]): 49 - 94%; inhibition (Candida albicans [30]): < 20%; inhibition (INH) (Candida albicans [31]): 66 - 99%
2 | c1ccc(C2=NOC(c3ccccc3)C2)cc1 (configuration not stated) | < 20% | 0.75 - 2 | 4 to 31 µg/mL (≈ 17.9 to 139 µM) | 4 to 31 µg/mL (≈ 17.9 to 139 µM) | 0.75 - 2 | 0.531 - 0.56 | < 20% | < 20% | < 20% | < 20% | 0.531 - 0.56 | 0.75 - 2 | 0.75 - 2 | 0.531 - 0.56 | 4 to 31 µg/mL (≈ 17.9 to 139 µM) | 4 to 31 µg/mL (≈ 17.9 to 139 µM) | 4 to 31 µg/mL (≈ 17.9 to 139 µM) | 0.75 - 2 | 16 to 31 µg/mL (≈ 71.7 to 139 µM) | < 20% | inhibition (Candida albicans [21]): < 20%; MIC (Candida albicans [22]): 16 to 31 µg/mL (≈ 71.7 to 139 µM); MIC (Candida albicans [23]): 16 to 31 µg/mL (≈ 71.7 to 139 µM); inhibition (Candida albicans [24]): < 20%; MIC (Candida albicans [25]): 4 to 31 µg/mL (≈ 17.9 to 139 µM); MIC (Candida albicans [26]): 4 to 31 µg/mL (≈ 17.9 to 139 µM); fractional inhibitory concentration index (FICI) (Candida albicans [27]): 0.75 - 2; fractional inhibitory concentration index (FICI) (Candida albicans [28]): 0.75 - 2; inhibition (INH) (Candida albicans [29]): 49 - 94%; inhibition (Candida albicans [30]): < 20%; inhibition (INH) (Candida albicans [31]): 66 - 99%
